These results are taken from ChEMBL document CHEMBL4765352, “Discovery of AdipoRon analogues as novel AMPK activators without inhibiting mitochondrial complex I” (Eur J Med Chem, 2020).

The source made the active and inactive calls. The rule behind the calls is not given here.

Data set [1] is described as follows: Induction of cardiac hypertrophy in db/db mouse at 100 mg/kg, ig administered for 10 weeks. It is filed as organism-based. To be noted: in vivo, po, 1680 h.
In data set [2] the test system is Mus musculus. The data set can be described thus: Activation of AMPK in normal lean C57BL/6 mouse assessed as increase in phosphorylated ACC level in skeletal muscle at 100 mg/kg, ig administered for 4 weeks by Western blot analysis. The data set is classed as functional, organism-based. As to conditions: Skeletal muscle tissue. The method in brief:
(§1)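 Male C57BL/6 mice, 9 weeks old, dosed intragastrically once daily for 4 weeks alongside vehicle controls. Heart and skeletal muscle were homogenized in RIPA buffer with protease/phosphatase inhibitors and centrifuged at 10,600 g for 20 min. About 30 µg protein was blotted for p-AMPK and p-ACC and detected by ECL.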
For orientation: In western blotting, separated proteins are transferred to a membrane and probed.

Data set [3] concerns Mus musculus. In words: Hypoglycemic activity in 6 hrs fasted ig dosed normal lean C57BL/6 mouse assessed as improved glucose tolerance pretreated for 2 hrs followed by glucose challenge and measured up to 90 mins post glucose challenge starting from 120 mins prior to […] by IPGTT. The data set is classed as functional, organism-based. As to conditions: dose 25-100 mg/kg, time 210.0 min. A digest of the protocol: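 C57BL/6 mice (male, 8-10 weeks, n=6 per group) fasted 6 h, then given compound or vehicle intragastrically. Two hours later, 20% glucose was injected i.p. at 2 g/kg. Tail-vein glucose read by glucometer at -120, 0, 20, 40, 60 and 90 min, and net AUC calculated. Doses were 25, 50 and 100 mg/kg.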

The nature of data set [4]: Inhibition of bovine heart mitochondrial complex 1 at 5 to 20 uM measured every minute for 2 hrs by microplate reader based assay. The data set is classed as tissue-based, Bos taurus. As to conditions: cattle, dose 5-20 µM. The method in brief: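 Bovine heart mitochondria in detergent were captured on a complex I antibody-coated plate for 2 h at room temperature. Phospholipids were added, then complex I solution with compound, rotenone control or DMSO. NADH oxidation was followed as the fall in A340, read every minute for at least 2 h at 30 °C.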

In data set [5] the test system is C2C12. The data set can be described thus: Activation of AMPK in mouse C2C12 cells assessed as increase in AMPK phosphorylation in presence of CaMKKbeta inhibitor STO-609. It is filed as cell-based. To be noted: filed as activator.
Data set [6] is described as follows: Induction of cardiac hypertrophy in db/db mouse assessed as increase in cardiac glycogen accumulation at 100 mg/kg, ig administered for 10 weeks. The data set is classed as organism-based. As to conditions: in vivo, po, 1680 h.
Data set [7] deals with C2C12. In words: Activation of AMPK in mouse C2C12 cells assessed as increase in ACC phosphorylation measured after 2 hrs by Western blotting analysis. To be noted: filed as activator, dose 0.1-20 µM. The data set is classed as cell-based. The method in brief: (§2)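 C2C12 myoblasts differentiated in DMEM with 2% horse serum for 5-7 days until myotubes formed. Treated for 2 h, either at 10 μM or across a concentration range, or at 10 μM over a time course. RIPA lysates (~30 µg protein) blotted for p-AMPK/AMPK and p-ACC/ACC, detected by ECL. The p-AMPK/AMPK ratio is expressed as fold of the DMSO vehicle.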

In data set [8] the test system is A549. The data set can be described thus: Cytotoxicity against human A549 cells assessed as reduction in cell viability at 5 to 20 uM incubated for 72 hrs by MTT assay. The data set is classed as cell-based. To be noted: a549, 72 h, dose 5-20 µM. The method in brief: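 MTT viability assay in C2C12, HepG2 and A549 cells. Exposure was 24 h or 72 h for C2C12 and 72 h for HepG2 and A549. Three replicates per group, compared with the 0 μM group by Student's t test.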
A general note: Tetrazolium dyes change colour on reduction, which living cells bring about.

The species entered for data set [9] is Homo sapiens. In words: Activation of AMPK alpha1/beta1/gamma1 (unknown origin).
Data set [10] relates to Mus musculus. The data set can be described thus: Antihyperglycemic activity in db/db mouse assessed as improved insulin resistant at 100 mg/kg, ig administered once daily for 9 weeks by ITT. The data set is classed as functional, organism-based. A digest of the protocol: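 db/db mice dosed from 5 weeks of age with 100 mg/kg/day in 0.5% methylcellulose vehicle, for 9 weeks. After a 6 h fast, insulin was injected i.p. at 1.5 mU/g body weight and tail-vein blood glucose followed. Data given as mean ± SEM and compared by two-way ANOVA.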

Data set [11] is described as follows: Metabolic stability in ICR/CD-1 mouse liver microsomes assessed as intrinsic clearance preincubated for 5 mins followed by NADPH addition and measured up to 45 mins by LC/MS analysis. It is filed as ADME, Microsome. As to conditions: time 50 min, read-out: CLH. A digest of the protocol:
(§3)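 Compound and liver microsomes in preheated potassium phosphate buffer, held at 37 °C for 5 min. Reaction started with NADPH and stopped at 0, 5, 15, 30 and 45 min with acetonitrile containing tolbutamide internal standard. Samples centrifuged at 6000 rpm for 15 min, supernatant analysed by LC/MS. Ketanserin run as assay control. Performed by a contract lab.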

The next data set deals with HepG2. In words: Activation of AMPK in human HepG2 cells assessed as increase in AMPK phosphorylation at 1 to 20 uM measured after 2 to 12 hrs by Western blotting analysis. It is filed as cell-based. To be noted: filed as activator, dose 1-20 µM, time 2-12 hrs. A digest of the protocol:
(§4)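 HepG2 and HuH-7 cells in medium with 10% FBS and penicillin/streptomycin at 37 °C, 5% CO₂. Treated with a range of concentrations for 2 h, or with 10 μM over a time course. Cells lysed in RIPA buffer with protease/phosphatase inhibitors; ~30 µg protein per lane blotted for p-AMPK, AMPK, p-ACC, ACC, with GAPDH or β-actin as loading control. Detected by ECL.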

The next data set deals with Huh-7. The data set can be described thus: Activation of AMPK in human HuH-7 cells assessed as increase in ACC phosphorylation at 1 to 20 uM measured after 2 to 12 hrs by Western blotting analysis. The data set is classed as cell-based. To be noted: filed as activator, dose 1-20 µM, time 2-12 hrs. The method in brief: as §4
The test system of data set [12] is Mus musculus. In words: Activation of AMPK in normal lean C57BL/6 mouse assessed as increase in phosphorylated ACC level in heart tissue at 100 mg/kg, ig administered for 4 weeks by Western blot analysis. The data set is classed as functional, organism-based. The method in brief:
as §1

Data set [13] deals with A549. In words: Activation of AMPK in human A549 cells harboring mutant LKB1. The data set is classed as cell-based.
Another data set concerns H9c2. The data set can be described thus: Activation of AMPK in rat H9C2 cells assessed as increase in phosphorylation of ACC at 1 to 20 uM incubated for 1 to 24 hrs by Western blot analysis. The data set is classed as cell-based. As to conditions: dose 1-20 µM, time 1-24 hrs. The method in brief:
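Rat cardiac H9C2 cells treated with a concentration range for 2 h or 4 h, or with 10 μM over a time course. Lysates blotted for phosphorylated and total AMPK and ACC, detected by ECL.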

Data set [14] relates to Mus musculus. The data set can be described thus: Antihyperglycemic activity in db/db mouse assessed as reduction in fasting blood glucose level at 100 mg/kg, ig administered once daily for 2 to 6 weeks. The data set is classed as functional, organism-based. To be noted: time 2-6 weeks. A digest of the protocol:
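db/db mice, 5 weeks old, grouped by matching baseline blood glucose and body weight. Dosed intragastrically once daily at 100 mg/kg in 0.5% methylcellulose; vehicle-treated db/db and db/m mice served as controls. Body weight and fasting blood glucose measured weekly. Serum ALT and AST measured after 10 weeks. Data given as mean ± SEM.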

Data set [15] is described as follows: Metabolic stability in human liver microsomes assessed as intrinsic clearance preincubated for 5 mins followed by NADPH addition and measured up to 45 mins by LC/MS analysis. It is filed as ADME, Microsome. As to conditions: time 50 min, read-out: CLH. A digest of the protocol: as §3
Background: Liver microsomes are a subcellular fraction often used to study metabolism.

For data set [16], the species on record is Mus musculus. In words: Improvement in lipid homeostasis in db/db mouse assessed as effect on serum total cholesterol level. The data set is classed as functional, organism-based.
The species entered for data set [17] is Homo sapiens. In words: Activation of AMPK alpha2/beta2/gamma1 (unknown origin).
The test system of data set [18] is C2C12. In words: Activation of AMPK in mouse C2C12 cells assessed as increase in AMPK phosphorylation at Thr172 residue at 10 uM measured after 2 hrs by Western blot analysis. The data set is classed as cell-based. As to conditions: filed as activator. The method in brief:
as §2

Take `CC(C)(Oc1ccc(Cl)cc1)C(=O)Nc1ccc(OCc2ccc(C#N)cc2)cc1`: the Activity entry in [1] was “Non-Toxic”; in the data set on Mus musculus [3] it was “Dose-dependent effect”; in [6], “Non-Toxic”; in the data set on C2C12 [7] it was “Dose-dependent effect”; with A549 [8], “Non-Toxic”. Moreover, the outcome in the data set on Mus musculus [2], in the data set with C2C12 [5], with Mus musculus [10], in the data set on HepG2, with Huh-7 and in the data set on Mus musculus [14] was Active. In addition, in the data set on C2C12 [18], the outcome was Active. Also, the “inhibition (INH)” value in data set [4] was “Not Active”. Moreover, the result in the data set listed under Homo sapiens [9], with Mus musculus [12], in the data set on A549 [13], in the data set with H9c2, in the data set listed under Mus musculus [16] and in the data set filed under Homo sapiens [17] was inactive. The figures for the CLint scaled in data set [11] and in data set [15] were 152 mL/min/kg and 18 mL/min/kg, respectively.
